Measurements: publication PMC3880594 (Journal of medicinal chemistry, 2013)

Key:
[1] = system: Bcl-2, Bax, NF-κB (p65), PARP, caspase-3 in MDA-MB-231 cells; assay: Western blot of apoptosis related proteins; type: cell-based, human; settings: 48 h; 10 and 19 at 2.5-10 μM, 1 at 10-30 μM
How it was run: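 MDA-MB-231 cells exposed to test compound or DMSO for 48 h, then lysed; protein measured by Bradford against BSA. 30 μg per lane resolved by SDS-PAGE and blotted to PVDF, blocked in 5% non-fat milk. Primary antibodies overnight: Bcl-2 1:200, Bax 1:1000, PARP 1:10000, NF-κB 1:2000, caspase-3 1:1000, β-actin 1:20000. Secondary antibody applied, then ECL detection.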

[2] = system: MDA-MB-231 xenograft tumors; assay: MDA-MB-231 xenograft tumor model; type: in vivo; settings: 5 mg/kg i.p., nude mice
[3] = system: HMEC (human normal mammary epithelial cells); assay: Growth inhibition of normal human mammary epithelial cells; type: cell-based; settings: 10 μM, 24 h; p < 0.05
MDA-MB-231 cells [4] = assay: Colony formation assay; type: cell-based, human; settings: 0.625-10 μM, two weeks
How it was run: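 MDA-MB-231 cells seeded at 800 cells/well in regular medium; after 24 h, test compound (0.625, 1.25, 2.5, 5 or 10 μM) or DMSO vehicle added. Drug-containing medium renewed every 72 h for two weeks. Wells stained with 0.01% crystal violet for 10 min, PBS-washed and dried, then whole-well density quantified digitally. Triplicate; one-way ANOVA, SD shown.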

MDA-MB-231 cells [5] = assay: Cell apoptosis assay; type: cell-based, human; settings: MDA-MB-231 cells, 1.0, 5.0, 10 μM, 24 h
[6] = system: MCF-7 (ER-positive) breast cancer cells; assay: MTT antiproliferation assay, MCF-7; type: cell-based, human; settings: MCF-7 and MDA-MB-231 cells
How it was run: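 Human breast cancer lines MCF-7 (ER-positive) and MDA-MB-231 (triple-negative) were used, with oridonin tested alongside. MTT antiproliferation read-out: after the MTT step, solution replaced by DMSO, OD at 550 nm after 10 min. Each concentration in quadruplicate wells. IC50 by curve fitting. Mean ± SE of three independent experiments.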

[7] = system: MDA-MB-231, a TNBC cell line; settings: same dose range effective for MCF-7 cells; ref 9a; cited from earlier work
[8] = system: MCF-7/ADR cells (adriamycin-resistant MCF-7 clone); assay: Growth inhibition of drug-resistant breast cancer cells; type: cell-based, human; settings: concentrations from 1 μM to 10 μM, 48 h

| SMILES | Bax protein level [1] | Bcl-2 protein level [1] | NF-κB (p65) protein expression [1] | PARP cleavage (116 kDa to 25 kDa) [1] | caspase-3 activation [1] | tolerability / body weight [2] | toxicity to HMEC compared with oridonin [3] | inhibition of colony formation (MDA-MB-231 cells [4]) | induction of apoptosis (MDA-MB-231 cells [5]) | antiproliferative activities (in words) [6] | growth of MDA-MB-231 [7] | growth inhibitory activity on MCF-7/ADR cells [8] |
| --- | --- | --- | --- | --- | --- | --- | --- | --- | --- | --- | --- | --- |
| C=C1C(=O)[C@@]23[C@@H]4OC(C)(C)O[C@]25OC[C@]2(C=CC(=O)C(C)(C)[C@H]2[C@@H]5O)[C@@H]3CC[C@@H]14 [Compound 19, (3S,3aR,3a^1R,6aR,7S,7aS,11aR,11bS)-7-hydroxy-5,5,8,8-tetramethyl-15-methylene-3,3a,7,7a,8,11b-hexahydro-1H-6a,11a-(epoxymethano)-3,3a^1-ethanophenanthro[1,10-de][1,3]dioxine-9,14(2H)-dione] | up-regulation | down-regulation | significant decrease | triggered PARP cleavage | activated caspase-3 in a dose-dependent manner | no significant loss of body weight | lower toxicity at 10 μM than oridonin | significantly blocked the colony formation of MDA-MB-231 cells at a submicromolar concentration | significant effects to induce apoptosis of MDA-MB-231 cells in a dose-dependent manner | – | – | – |
| C=C1C(=O)[C@@]23[C@@H]4OC(C)(C)O[C@]25OC[C@]2(C(=O)C(C=O)=CC(C)(C)[C@H]2[C@@H]5O)[C@@H]3CC[C@@H]14 [Compound 10, (3S,3aR,3a^1R,6aR,7S,7aR,11aS,11bS)-7-hydroxy-5,5,8,8-tetramethyl-15-methylene-11,14-dioxo-2,3,3a,7,7a,8,11,11b-octahydro-1H-6a,11a-(epoxymethano)-3,3a^1-ethanophenanthro[1,10-de][1,3]dioxine-10-carbaldehyde] | up-regulation | down-regulation | significant decrease | triggered PARP cleavage | activated caspase-3 in a dose-dependent manner | – | – | inhibit the colony formation | significant effects to induce apoptosis of MDA-MB-231 cells in a dose-dependent manner | – | – | – |
| C=C1C(=O)[C@@]23C(=O)[C@@H](O)[C@@H]4C(C)(C)[C@@H]5OC[C@]4(C(=O)/C5=C\O)[C@@H]2CC[C@@H]1[C@H]3O [Compound 14, (3S,4aR,5S,6aR,9S,11aS,11bS,14R,Z)-5,14-dihydroxy-2-(hydroxymethylene)-4,4-dimethyl-8-methyleneoctahydro-1H-3,11b-(epoxymethano)-6a,9-methanocyclohepta[a]naphthalene-1,6,7(2H,8H)-trione] | – | – | – | – | – | – | – | – | – | no obvious antiproliferative activities | – | – |
| C=C1C(=O)[C@]23[C@H](O)[C@H]1CC[C@H]2[C@@]12CO[C@]3(O)[C@@H](O)[C@@H]1C(C)(C)CC[C@@H]2O [Compound 1, Oridonin, reference compound] | up-regulation | down-regulation | down-regulation | up-regulation of Bax and cleaved PARP | did not activate caspase-3 cleavage | – | – | – | – | – | failed to reduce the growth | no growth inhibitory activity |
| C=C1C(=O)[C@@]23C(=O)[C@@H](O)[C@@H]4C(C)(C)[C@@H]5OC[C@]4(C(=O)/C5=C/OC)[C@@H]2CC[C@@H]1[C@H]3O [Compound 13, (3S,4aR,5S,6aR,9S,11aS,11bS,14R,E)-5,14-dihydroxy-2-(methoxymethylene)-4,4-dimethyl-8-methyleneoctahydro-1H-3,11b-(epoxymethano)-6a,9-methanocyclohepta[a]naphthalene-1,6,7(2H,8H)-trione] | – | – | – | – | – | – | – | – | – | no obvious antiproliferative activities | – | – |
